Test results from ChEMBL document CHEMBL4028889 (2017).
Calls of active or inactive are those of the source. No cut-off for these calls is given here.

Assays:
[1] = system: PC-12; test: Neuroprotective activity against etoposide-induced apoptosis in rat PC12 cells assessed as cell viability at 3 uM pretreated for 4 hrs followed by etoposide challenge measured after 48 hrs by PrestoBlue assay (reference value: 52.13 +/- 1.13%); assay type: functional; settings: read-out: Activity
Summary of the method: (§1)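 PC12 cells were plated at 50000/well on collagen-coated plates and left overnight. They were pretreated 4 h with compound, then given 15 μg/mL etoposide. Viability was read at 48 h by PrestoBlue (ex 560/em 590 nm). n = 3, mean ± SEM, as % viability.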

[2] = system: IMR90-c4; test: Neuroprotective activity against etoposide-induced apoptosis in human IMR90-c4 cells assessed as increase in cell viability at 3 to 30 uM pretreated for 4 hrs followed by etoposide challenge measured after 36 hrs by PrestoBlue assay; assay type: functional, cell-based
Summary of the method: (§2)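 IMR90-c4 iPSC-derived neurons were plated at 16000 cells/well on poly-D-lysine/laminin and matured. They were pretreated 4 h with compound, then given 15 μg/mL etoposide. Viability was read at 36 h by PrestoBlue fluorescence (ex 560/em 590 nm).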

[3] = system: PC-12; test: Induction of autophagy in rat PC12 cells at 3 uM after 48 hrs by MDC staining-based flow cytometric method relative to control; assay type: functional
Summary of the method: (§3)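 PC12 cells were treated for 48 h and then stained with 0.5 mM monodansylcadaverine for 30 min at 37 °C. Trypsinized cells were pooled with floating cells and resuspended in PBS/1% FBS. 10000 cells were read by flow cytometry in the FITC channel after gating out debris. MDC staining is expressed relative to vehicle.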

[4] = system: PC-12; test: Neuroprotective activity against etoposide-induced apoptosis in rat PC12 cells assessed as increase in Bcl2/Bax ratio at 3 uM pretreated for 4 hrs followed by etoposide challenge measured after 48 hrs by Western blot method; assay type: functional, cell-based
Summary of the method: (§4)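 PC12 cells were pretreated 4 h with compound before etoposide and lysed after 24 or 48 h. 50 μg protein was run on 10% SDS gel and blotted. Probes were Bcl-2 (1:1000), Bax (1:500) and actin, with HRP chemiluminescence and densitometric Bcl-2/Bax ratio. n = 2, mean ± SEM.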

[5] = Neuroprotective activity against etoposide-induced apoptosis in human IMR90-c4 cells assessed as increase in cell viability at 3 uM pretreated for 4 hrs followed by etoposide challenge measured after 36 hrs by PrestoBlue assay relative to control; assay type: functional; summary of the method: as §2
[6] = biological target: Glutamate [NMDA] receptor (Homo sapiens) (UniProt Q05586+Q12879+Q13224+O15399+O60391+Q14957+Q8TCU5); test: Antagonist activity at NMDA receptor in human IMR90-c4 cells assessed as decrease in NMDA-mediated reduction in cell viability at 0.1 to 30 uM by PrestoBlue assay; assay type: cell-based
Summary of the method: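 Neurons differentiated from IMR90-c4 iPSCs over roughly 21 days, then challenged with 500 μM NMDA. Viability was read with PrestoBlue. n = 1 with 4 technical replicates; % viability given as mean ± SEM.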

[7] = system: PC-12; test: Neuroprotective activity against etoposide-induced apoptosis in rat PC12 cells assessed as increase in cell viability at 0.1 uM pretreated for 4 hrs followed by etoposide challenge measured after 48 hrs by PrestoBlue assay relative to control; assay type: functional, cell-based; summary of the method: as §1
[8] = system: PC-12; test: Neuroprotective activity against H2O2-induced apoptosis in rat PC12 cells assessed as increase in cell viability at 1 to 30 uM after 4 hrs by PrestoBlue assay; assay type: functional, cell-based
Summary of the method: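 PC12 cells were exposed to 400 μM H2O2 with compounds at 1–30 μM. Viability was measured after 4 h with PrestoBlue.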

[9] = system: PC-12; test: Neuroprotective activity in rat PC12 cells assessed as decrease in H2O2-induced reactive oxygen species generation at 10 uM by CellROX/DAPI-blue staining-based fluorescence microscopic method; assay type: functional, cell-based
Summary of the method: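 PC12 cells were grown in RPMI with 10% horse serum and 5% FBS on collagen-coated plates. ROS was induced with H2O2 and cells exposed to compound. Staining used CellROX green plus DAPI, imaged by fluorescence microscopy at 40×.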

[10] = system: PC-12; test: Induction of autophagy in rat PC12 cells assessed as increase in beclin 1 expression at 3 uM after 24 hrs by Western blot method relative to control; assay type: functional
Summary of the method: (§5)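 PC12 lysates were taken after 24 h of compound treatment. 50 μg protein was run on 10% SDS gel and transferred to nitrocellulose. Blots were blocked in 5% BSA, probed overnight at 4 °C with beclin 1 (1:2000) and actin (1:5000), then HRP secondary. Chemiluminescence was quantified by densitometry.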

[11] = system: PC-12; test: Induction of autophagy in rat PC12 cells after 48 hrs by MDC staining-based flow cytometric method; assay type: functional, cell-based; summary of the method: as §3
[12] = system: PC-12; test: Neuroprotective activity against etoposide-induced apoptosis in rat PC12 cells assessed as increase in Bcl2/Bax ratio at 3 uM pretreated for 4 hrs followed by etoposide challenge measured after 24 hrs by Western blot method; assay type: functional; summary of the method: as §4
[13] = system: PC-12; test: Induction of autophagy in rat PC12 cells assessed as increase in beclin 1 expression at 10 uM after 24 hrs by Western blot method relative to control; assay type: functional; summary of the method: as §5
[14] = system: PC-12; test: Induction of autophagy in rat PC12 cells at 10 uM after 48 hrs by MDC staining-based flow cytometric method relative to control; assay type: functional; summary of the method: as §3
[15] = system: PC-12; test: Neuroprotective activity against etoposide-induced apoptosis in rat PC12 cells assessed as cell viability at 0.3 uM pretreated for 4 hrs followed by etoposide challenge measured after 48 hrs by PrestoBlue assay relative to control; assay type: functional; settings: read-out: Activity; summary of the method: as §1
[16] = system: PC-12; test: Induction of autophagy in rat PC12 cells assessed as increase in beclin 1 expression at 0.1 uM after 24 hrs by Western blot method relative to control; assay type: functional; summary of the method: as §5
[17] = system: PC-12; test: Neuroprotective activity against etoposide-induced apoptosis in rat PC12 cells assessed as cell viability at 0.1 uM pretreated for 4 hrs followed by etoposide challenge measured after 48 hrs by PrestoBlue assay relative to control; assay type: functional; settings: read-out: Activity; summary of the method: as §1
[18] = system: PC-12; test: Neuroprotective activity against etoposide-induced apoptosis in rat PC12 cells assessed as increase in Bcl2/Bax ratio at 0.1 uM pretreated for 4 hrs followed by etoposide challenge measured after 48 hrs by Western blot method; assay type: functional, cell-based; summary of the method: as §4
[19] = system: IMR90-c4; test: Neuroprotective activity against etoposide-induced apoptosis in human IMR90-c4 cells assessed as increase in cell viability at 0.1 to 3 uM pretreated for 4 hrs followed by etoposide challenge measured after 36 hrs by PrestoBlue assay; assay type: functional, cell-based; summary of the method: as §2
[20] = system: PC-12; test: Induction of autophagy in rat PC12 cells assessed as increase in beclin 1 expression after 24 hrs by Western blot method; assay type: functional, cell-based; summary of the method: as §5
[21] = system: PC-12; test: Neuroprotective activity against etoposide-induced apoptosis in rat PC12 cells assessed as increase in Bcl2/Bax ratio at 0.1 uM pretreated for 4 hrs followed by etoposide challenge measured after 24 hrs by Western blot method; assay type: functional; summary of the method: as §4
[22] = system: IMR-90; test: Neuroprotective activity against etoposide-induced apoptosis in human IMR90-c4 cells assessed as increase in cell viability at 0.1 uM pretreated for 4 hrs followed by etoposide challenge measured after 36 hrs by PrestoBlue assay relative to control; assay type: functional; summary of the method: as §2

Row | SMILES | viability at 3 µM [1] | fold change (FC) [3] | Activity [4] | inhibition [6] | Activity [8] | Activity [11] | Activity [12] | other results
1 | CCOC(=O)Nc1ccc(NCCc2ccc(F)cc2)nc1N | 59.3% |  |  |  |  |  |  | 
2 | Nc1nc(NCc2ccc(F)cc2)ccc1NC(=O)OCc1ccccc1 | 81.2% | 3 | Active | inactive | inactive |  |  | Activity [2]: Active; Activity [5]: 79%; Activity [7]: Active; Activity [9]: inactive
3 | CCOC(=O)Nc1ccc(NCc2ccccc2C(F)(F)F)nc1N | 82.8% |  |  |  |  |  |  | 
4 | CCCCCCOC(=O)Nc1ccc(NCc2ccc(F)cc2)nc1N | 78.5% |  |  |  |  |  |  | 
5 | CCOC(=O)Nc1ccc(NCc2ccc(Cl)cc2)nc1N | 64.3% | >5 | inactive | inactive | inactive | Dose-dependent effect | inactive | Activity [10]: -20%; Activity [13]: 104%; fold change (FC) [14]: >12
6 | C=CCOC(=O)Nc1ccc(NCc2ccc(F)cc2)nc1N | 84.9% | 2 | inactive | inactive | inactive |  | 150% | Activity [9]: inactive
7 | CCOC(=O)Nc1ccc(NCc2ccc(C)cc2)nc1 | 64.3% |  |  |  |  |  |  | 
8 | CCOC(=O)Nc1ccc(NCc2ccc(SC(F)(F)F)cc2)nc1N |  | 8 | inactive |  |  | Dose-dependent effect |  | viability at 0.3 µM [15]: 93%; Activity [5]: 71%; Activity [7]: Active
9 | CCOC(=O)Nc1ccc(NCc2ccc(C(F)(F)F)cc2)nc1N | 68.4% |  | inactive | inactive | inactive | Dose-dependent effect | 232% | Activity [16]: 18%; viability at 0.1 µM [17]: 84%; Activity [18]: inactive; Activity [19]: Active; Activity [20]: Dose-dependent effect; Activity [21]: 159%; Activity [22]: 75 - 76%
